How the values were obtained:
U-87 MG = assay: Cytotoxicity against human U87 cells assessed as inhibition of proliferation at 10 uM by MTT assay; type: cell-based; settings: u-87mg atcc
Nonstructural protein 3 = Nonstructural protein 3 (Zika virus, UniProt A0A024AXB9); assay: Inhibition Zika virus NS2B (47 to 95 residues)/NS3 (1 to 170 residues) protease expressed in Escherichia coli BL21 using 7-amino-4-methylcoumarin as substrate by fluorescence assay
Outline: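 Single-chain NS2B(47–95)–Gly4-Ser-Gly4–NS3(1–170) enzyme at 1 nM in 20 mM HEPES pH 7.3 with 0.05% Triton X-100. Compound (1 nM–10 µM, triplicate) is preincubated 10 min before adding Bz-Nle-Lys-Lys-Arg-AMC at 20 µM. Fluorescence (Ex 360/Em 460 nm) is read every 30 s. IC50 comes from dose-response fitting of initial velocities, 3 independent experiments with SD.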

Vero = assay: Cytotoxicity against African green monkey Vero cells assessed as inhibition of proliferation at 10 uM by MTT assay; type: cell-based; settings: chlorocebus sabaeus
Genome polyprotein [1] = biological target: Genome polyprotein (dengue virus type 2, UniProt P29990); assay: Inhibition Dengue serotype-2 NS3B/NS3 protease using 7-amino-4-methylcoumarin as substrate by fluorescence assay
Sequence of Genome polyprotein (dengue virus type 2, UniProt P29990) (P29990 1346-1475 limits assumed): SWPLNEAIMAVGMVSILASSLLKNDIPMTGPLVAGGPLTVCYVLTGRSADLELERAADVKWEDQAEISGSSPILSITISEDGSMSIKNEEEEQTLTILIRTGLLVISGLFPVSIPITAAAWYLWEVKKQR
Sequence of Genome polyprotein (dengue virus type 2, UniProt P29990) (P29990 1476-2093 limits assumed): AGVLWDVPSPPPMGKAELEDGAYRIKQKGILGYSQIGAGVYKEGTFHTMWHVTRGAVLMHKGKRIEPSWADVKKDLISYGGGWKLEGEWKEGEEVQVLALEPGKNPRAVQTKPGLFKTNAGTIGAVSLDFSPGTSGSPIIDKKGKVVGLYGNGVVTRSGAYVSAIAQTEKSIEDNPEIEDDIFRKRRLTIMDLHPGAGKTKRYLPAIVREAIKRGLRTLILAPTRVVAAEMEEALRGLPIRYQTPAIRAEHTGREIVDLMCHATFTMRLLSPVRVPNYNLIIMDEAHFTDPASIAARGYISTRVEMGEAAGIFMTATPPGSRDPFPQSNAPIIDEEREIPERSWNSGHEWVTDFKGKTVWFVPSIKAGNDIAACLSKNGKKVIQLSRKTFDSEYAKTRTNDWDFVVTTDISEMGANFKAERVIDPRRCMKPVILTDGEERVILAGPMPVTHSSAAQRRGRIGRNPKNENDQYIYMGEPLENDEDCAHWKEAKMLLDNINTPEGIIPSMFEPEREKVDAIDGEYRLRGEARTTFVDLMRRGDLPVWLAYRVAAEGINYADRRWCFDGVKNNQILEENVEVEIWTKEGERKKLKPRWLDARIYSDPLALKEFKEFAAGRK

Genome polyprotein [2] = biological target: Genome polyprotein (West Nile virus, UniProt P06935); assay: Inhibition West Nile virus NS3B/NS3 protease using 7-amino-4-methylcoumarin as substrate by fluorescence assay
Sequence of Genome polyprotein (West Nile virus, UniProt P06935) (P06935 1371-1501 limits assumed): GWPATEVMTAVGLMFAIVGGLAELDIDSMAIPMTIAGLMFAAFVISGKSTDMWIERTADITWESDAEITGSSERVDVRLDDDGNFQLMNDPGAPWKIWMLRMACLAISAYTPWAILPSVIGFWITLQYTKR
Sequence of Genome polyprotein (West Nile virus, UniProt P06935) (P06935 1502-2120 limits assumed): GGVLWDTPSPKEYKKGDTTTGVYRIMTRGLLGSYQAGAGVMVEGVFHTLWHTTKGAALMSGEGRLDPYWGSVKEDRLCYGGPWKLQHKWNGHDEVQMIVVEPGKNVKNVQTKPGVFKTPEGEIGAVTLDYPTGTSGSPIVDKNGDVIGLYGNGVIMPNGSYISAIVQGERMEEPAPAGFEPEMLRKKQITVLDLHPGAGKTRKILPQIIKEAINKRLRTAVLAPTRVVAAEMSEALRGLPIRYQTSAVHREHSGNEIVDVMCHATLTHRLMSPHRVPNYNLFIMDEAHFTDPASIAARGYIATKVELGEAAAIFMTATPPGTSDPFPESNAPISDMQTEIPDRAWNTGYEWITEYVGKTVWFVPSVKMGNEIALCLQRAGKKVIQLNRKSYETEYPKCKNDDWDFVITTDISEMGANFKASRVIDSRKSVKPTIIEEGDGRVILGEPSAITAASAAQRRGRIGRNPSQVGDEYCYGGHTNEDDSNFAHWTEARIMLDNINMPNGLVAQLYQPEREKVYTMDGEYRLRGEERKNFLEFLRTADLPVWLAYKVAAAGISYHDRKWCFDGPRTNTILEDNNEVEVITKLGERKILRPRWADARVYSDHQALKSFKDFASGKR

Sequence of Nonstructural protein 3 (A0A024AXB9 whole entry, the tested form may be a part): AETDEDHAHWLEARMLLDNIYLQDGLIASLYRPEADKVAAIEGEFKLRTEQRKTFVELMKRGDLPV

| Structure (SMILES) | IC50 (Nonstructural protein 3) [µM] | other results |
| --- | --- | --- |
| NCc1ccc(-c2ncc(OCC3CCNCC3)nc2-c2ccc(C(=O)N3CCOCC3)cc2)cc1 | > 10 | Activity (U-87 MG): Non-Toxic; Activity (Vero): Non-Toxic |
| Cc1noc(C)c1-c1nc(OCC2CCNCC2)cnc1-c1ccc(CN)cc1 | 11.1 | – |
| NCc1ccc(-c2nc(OCC3CCNCC3)cnc2-c2ccc(O)cc2)cc1 | 8.1 | – |
| NCc1ccc(-c2ncc(OCC3CCNCC3)nc2-c2ccc(N3CCOCC3)cc2)cc1 | > 10 | Activity (U-87 MG): Non-Toxic; Activity (Vero): Non-Toxic |
| c1cc(-c2ccc(-c3ncc(OCC4CCNCC4)nc3-c3ccc(-c4ccoc4)cc3)cc2)co1 | 1 | – |
| NCc1ccc(-c2ncc(OCC3CCNCC3)nc2-c2ccc(-c3ccncc3)cc2)cc1 | 26.5 | IC50 (Genome polyprotein [1]): > 50 µM; IC50 (Genome polyprotein [2]): > 50 µM |
| Ic1ccc(-c2ncc(OCCC3CCNCC3)nc2-c2ccc(I)cc2)cc1 | 4.7 | IC50 (Genome polyprotein [1]): 10.2 µM; IC50 (Genome polyprotein [2]): 1.8 µM |
| COc1cc(-c2ncc(OCC3CCNCC3)nc2-c2ccc(-c3ccsc3)cc2)ccc1C(N)=O | 4.7 | – |
| NCc1ccc(-c2ncc(OCC3CCNCC3)nc2-c2cccc3[nH]cnc23)cc1 | 1.6 | – |
| OCc1ccc(-c2ncc(OCCC3CCNCC3)nc2-c2ccc(CO)cc2)cc1 | 2.1 | – |
| NCc1ccc(-c2ncc(OCC3CCNCC3)nc2-c2ccc(-c3ccoc3)cc2CO)cc1 | > 10 | Activity (U-87 MG): Non-Toxic; Activity (Vero): Non-Toxic |
| COc1cc(-c2ccoc2)ccc1-c1nc(OCC2CCNCC2)cnc1-c1ccc(CN)cc1 | 1.9 | Activity (U-87 MG): Non-Toxic; Activity (Vero): Non-Toxic |
| NCc1cccc(-c2ncc(OCC3CCNCC3)nc2-c2ccc(-c3ccoc3)cc2)c1 | 2.9 | – |
| NCc1ccc(-c2ncc(NCC3CCNCC3)nc2C(=O)Nc2ccc(-c3ccoc3)cc2)cc1 | 1.1 | – |
| NCc1ccc(-c2ncc(OCC3CCNCC3)nc2-c2ccc(C3CCNCC3)cc2)cc1 | 3.1 | Activity (U-87 MG): Non-Toxic; Activity (Vero): Non-Toxic |
| NCc1ccc(-c2ncc(OCC3CCNCC3)nc2-c2ccc(C3CCOC3)cc2)cc1 (stereo unspecified) | 0.59 | Activity (U-87 MG): Non-Toxic; Activity (Vero): Non-Toxic |
| N#Cc1cc(-c2nc(OCC3CCNCC3)cnc2-c2ccc(CN)cc2)ccc1-c1ccoc1 | 1.8 | Activity (U-87 MG): Non-Toxic; Activity (Vero): Non-Toxic |
| NCc1ccc(-c2nc(N3CCC[C@@H](N)C3)c3nccn3c2-c2ccc(CN)cc2)cc1 | 3.5 | – |
| CN(C)Cc1ccc(-c2ncc(OCC3CCNCC3)nc2-c2ccc(-c3ccoc3)cc2)cc1 | 6.1 | – |
| NCc1ccc(-c2ncc(OCC3CCNCC3)nc2-c2ccc(-n3cc(CO)nn3)cc2)cc1 | > 10 | – |
| CN(C)Cc1ccc(-c2nc(OCC3CCNCC3)cnc2-c2ccc(-c3ccoc3)cc2)cc1 | 1.8 | – |
| NCc1ccc(-c2ncc(OCC3CCNCC3)nc2-c2ccc(-n3ccnn3)cc2)cc1 | > 10 | – |

| Structure (SMILES) | IC50 (Nonstructural protein 3) [µM] | other results |
| --- | --- | --- |
| NCc1ccc(-c2ncc(OCC3CCNCC3)nc2-c2ccc(CN)cc2)cc1 | 0.62 | – |
| Cc1cc(-c2nc(OCC3CCNCC3)cnc2-c2ccc(CN)cc2)ccc1-c1ccoc1 | 10.6 | Activity (U-87 MG): Non-Toxic; Activity (Vero): Non-Toxic |
| NCc1ccc(-c2nc(N)c(OCC3CCNCC3)nc2-c2ccc(CN)cc2)cc1 | 2.1 | – |
| CNCCOc1cnc(-c2ccc(CN)cc2)c(-c2ccc(-c3ccoc3)cc2)n1 | 2.1 | – |
| NCc1ccc(-c2ncc(OCCN3CCNCC3)nc2-c2ccc(CN)cc2)cc1 | > 10 | – |
| CN(C)Cc1ccc(-c2nc(OCC3CCNCC3)cnc2-c2ccc(O)cc2)cc1 | 20.5 | – |
| CC(=O)NCc1ccc(-c2ncc(OCC3CCNCC3)nc2-c2ccc(CN)cc2)cc1 | 30 | – |
| Ic1ccc(-c2ncc(OCCCC3CCNCC3)nc2-c2ccc(I)cc2)cc1 | > 10 | – |
| COc1cc(-c2nc(OCC3CCNCC3)cnc2-c2ccc(CN)cc2)ccc1-c1ccoc1 | 8 | Activity (U-87 MG): Non-Toxic; Activity (Vero): Non-Toxic |
| NCc1ccc(-c2ncc(OCCC3CCNCC3)nc2-c2ccc(CN)cc2)cc1 | > 10 | – |
| CC(=O)NCc1ccc(-c2ncc(OCC3CCNCC3)nc2-c2ccc(CNC(C)=O)cc2)cc1 | > 10 | – |
| Ic1ccc(-c2ncc(OCC3CCNCC3)nc2-c2ccc(I)cc2)cc1 | 0.52 | – |
| Cc1cc(-c2ccoc2)ccc1-c1nc(OCC2CCNCC2)cnc1-c1ccc(CN)cc1 | 17.1 | Activity (U-87 MG): Non-Toxic; Activity (Vero): Non-Toxic |
| NCc1ccc(-c2nc(OCCC3CCNCC3)cnc2-c2ccncc2)cc1 | 1.7 | – |
| NCc1ccc(-c2ncc(NCC3CCNCC3)nc2-c2ccc(-c3ccoc3)cc2F)cc1 | 2.3 | – |
| NCc1ccc(-c2ccc(NCC3CCNCC3)nc2-c2ccc(CN)cc2)cc1 | 3.7 | – |
| NCc1ccc(-c2ncc(OCC3CCNCC3)nc2-c2ccc(CN)c(F)c2)cc1 | > 50 | – |
| NCCCOc1cnc(-c2ccc(CN)cc2)c(-c2ccc(-c3ccoc3)cc2)n1 | 1.3 | – |
| CC(=O)OCc1ccc(-c2ncc(OCC3CCNCC3)nc2-c2ccc(COC(C)=O)cc2)cc1 | > 10 | – |
| NCc1ccc(-c2nc(OCCN3CCNCC3)cnc2-c2ccc(-c3ccoc3)cc2)cc1 | 1.8 | – |
| NCc1ccc(-c2ncc(OCC3CCNCC3)nc2-c2ccc(N3CCCCC3)cc2)cc1 | > 10 | Activity (U-87 MG): Non-Toxic; Activity (Vero): Non-Toxic |
| NCc1ccc(-c2ncc(OCc3ccccc3)nc2-c2ccc(-c3ccoc3)cc2)cc1 | 3.2 | – |

| Structure (SMILES) | IC50 (Nonstructural protein 3) [µM] | other results |
| --- | --- | --- |
| CN(C)Cc1ccc(-c2ncc(OCC3CCNCC3)nc2-c2ccc(CN(C)C)cc2)cc1 | 0.39 | – |
| NC(=O)c1ccc(-c2ncc(OCC3CCNCC3)nc2-c2ccc(-c3ccoc3)cc2)cc1F | 2.3 | – |
| NCc1ccc(-c2ncc(OCC3CCNCC3)nc2-c2ccc(C(=O)N3CCCC3)cc2)cc1 | 13 | Activity (U-87 MG): Non-Toxic; Activity (Vero): Non-Toxic |
| NCc1ccc(-c2ncc(OCC3CCNCC3)nc2-c2ccc(C3=CCNCC3)cc2)cc1 | 2.9 | Activity (U-87 MG): Non-Toxic; Activity (Vero): Non-Toxic |
| NCc1ccc(-c2ncc(OCC3CCNCC3)nc2-c2ccc(C(=O)N3CCCCC3)cc2)cc1 | 3.5 | Activity (U-87 MG): Non-Toxic; Activity (Vero): Non-Toxic |
| Cc1noc(C)c1-c1ccc(-c2nc(OCC3CCNCC3)cnc2-c2ccc(CN)cc2)cc1 | > 10 | – |
| OCc1ccc(-c2ncc(OCC3CCNCC3)nc2-c2ccc(CO)cc2)cc1 | 0.51 | – |
| NCc1ccc(-c2ncc(OCC3CCNCC3)nc2-c2ccc(-c3ccoc3)cc2F)cc1 | 8.4 | Activity (U-87 MG): Non-Toxic; Activity (Vero): Non-Toxic |
| NCc1ccc(-c2ncc(OC3CCNCC3)nc2-c2ccc(-c3ccoc3)cc2)cc1 | 1.6 | – |
| NCc1ccc(-c2ncc(OCC3CCNCC3)nc2-c2ccc(C3CCCCC3)cc2)cc1 | 16.2 | Activity (U-87 MG): Non-Toxic; Activity (Vero): Non-Toxic |
| NCc1ccc(-c2ncc(OCC3CCNCC3)nc2-c2ccc(N3CCCC3)cc2)cc1 | 2.5 | Activity (U-87 MG): Non-Toxic; Activity (Vero): Non-Toxic |
| Cc1cc(CN)ccc1-c1ncc(OCC2CCNCC2)nc1-c1ccc(-c2ccoc2)cc1 | 2.6 | – |
| NCc1ccc(-c2ncc(OCCC3CCNCC3)nc2-c2ccc(-c3ccoc3)cc2)cc1 | 1.3 | – |
| ONCc1ccc(-c2ncc(OCC3CCNCC3)nc2-c2ccc(-c3ccoc3)cc2)cc1 | 1.2 | – |
| CN(C)Cc1ccc(-c2nc(OCC3CCNCC3)cnc2-c2cccnc2)cc1 | 9.9 | – |
| COc1cc(CN)ccc1-c1nc(OCC2CCNCC2)cnc1-c1ccncc1 | 3.5 | – |
| NCc1ccc(-c2cc(CNCC3CCNCC3)sc2-c2ccc(CN)cc2)cc1 | 10.7 | IC50 (Genome polyprotein [2]): > 50 µM |
| NCc1ccc(-c2ncc(OCC3CCNCC3)nc2-c2cccc(C3CCOC3)c2)cc1 (stereo unspecified) | > 10 | Activity (U-87 MG): Non-Toxic; Activity (Vero): Non-Toxic |
| NCc1ccc(-c2nc(OCC3CCNCC3)cnc2-c2ccncc2)cc1 | 0.32 | – |
| NCc1ccc(-c2nc(OCC3CCNCC3)c3nccn3c2-c2ccc(CN)cc2)cc1 | 9.3 | – |
| NCc1ccc(-c2nc(N3CC[C@H](N)C3)c3nccn3c2-c2ccc(CN)cc2)cc1 | 19.3 | – |

Source: ChEMBL document CHEMBL4811233, “Synthesis, Structure-Activity Relationships, and Antiviral Activity of Allosteric Inhibitors of Flavivirus NS2B-NS3 Protease” (J Med Chem, 2021)
